In ChEMBL document CHEMBL1144432, “New inhibitors of rabbit muscle triose-phosphate isomerase” (Bioorg Med Chem Lett, 2005):

Tests used:
[1] = target: T1, Triosephosphate isomerase (Oryctolagus cuniculus, UniProt P00939); assay: Inhibitory concentration against rabbit muscle triose-phosphate isomerase; parameters: species or system Muscle tissue
[2] = Inhibitory concentration against class II fructose-bisphosphate aldolase
[3] = Binding affinity against class II fructose-bisphosphate aldolase
[4] = target: T1, Triosephosphate isomerase; assay: Binding affinity against rabbit muscle triose-phosphate isomerase; parameters: species or system Muscle tissue
Method in brief: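 Rabbit muscle TIM, converting G3P to DHAP, was coupled to a large excess of glycerol-3-phosphate dehydrogenase. NADH consumption was followed at 340 nm. The G3P level was estimated enzymatically with the same coupled system. The cuvette was preincubated 10 min at 25 C, and the reaction was started with G3P (0–250). Inhibitor was tested at 0–30 µM, with inhibition analysed on double-reciprocal plots against 1/[G3P].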

T1 sequence (P00939 whole entry): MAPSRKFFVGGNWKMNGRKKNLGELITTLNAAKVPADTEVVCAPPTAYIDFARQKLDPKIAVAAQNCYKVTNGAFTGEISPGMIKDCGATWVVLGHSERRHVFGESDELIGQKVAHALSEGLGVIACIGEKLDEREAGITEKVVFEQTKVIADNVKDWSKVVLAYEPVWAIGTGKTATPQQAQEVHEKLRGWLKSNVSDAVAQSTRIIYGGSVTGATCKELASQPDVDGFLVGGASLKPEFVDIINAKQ

| SMILES | IC50 [1] [µM] | IC50 [2] [µM] | Ki [3] [µM] | Ki [4] [µM] |
| --- | --- | --- | --- | --- |
| N/C(CCP(=O)(O)O)=N\O | 9600 | 3420 |  |  |
| NNC(=O)CCP(=O)(O)O | 27000 | 3630 |  |  |
| O=C(CCP(=O)(O)O)NO |  |  | 145 | 159 |
| NNC(=O)COP(=O)(O)O [PHOSPHORIC ACID MONOHYDRAZINOCARBONYLMETHYL ESTER] |  |  | 0.34 | 111 |
| O=C(COP(=O)(O)O)NO [PHOSPHOGLYCOLOHYDROXAMATE] |  |  | 0.01 | 3 |
| N/C(COP(=O)(O)O)=N/O |  |  | 2.3 | 4.5 |
